MC4R antagonist: antagonists of human melanocortin 4 receptor (MC4R); P32245; MC4R-expressing cells, MTII-stimulated cAMP, LANCE TR-FRET; inhibition, % at 6.5 µM; 360,000 tested, 0.48% active;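 active = inhibition above its plate's cutoff, the mean of tested wells on that plate plus 3 SD, cut at about 29% in these data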
Target sequence (P32245 whole entry, looked up): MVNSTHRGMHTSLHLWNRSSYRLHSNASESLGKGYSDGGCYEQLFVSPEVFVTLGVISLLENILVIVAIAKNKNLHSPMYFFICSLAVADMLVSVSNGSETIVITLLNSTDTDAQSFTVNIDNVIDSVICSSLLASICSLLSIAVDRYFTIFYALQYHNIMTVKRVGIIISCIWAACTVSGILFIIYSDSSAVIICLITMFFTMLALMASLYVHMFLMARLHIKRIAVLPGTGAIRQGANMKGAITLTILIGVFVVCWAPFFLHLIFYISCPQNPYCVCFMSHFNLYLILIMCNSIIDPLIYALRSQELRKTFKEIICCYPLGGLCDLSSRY
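Test system: U2OS cells stably expressing human melanocortin 4 receptor (MC4R); also added: Melanotan II challenge; compound: 6.5 µM single dose; timing: 30-min compound preincubation, 1-h Melanotan II challenge, 1-h detection, room temperature; signal: Eu-cAMP/anti-cAMP TR-FRET, emission 671 nm; repeats: one well per compound, no replicates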
Calb FLC: C. albicans growth modulation with fluconazole | C. albicans CaCi-2 + fluconazole, Alamar Blue growth, 48 h | growth inhibition, % (concentration not given with the values) | 300,000 tested, 0.57% active;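 active = growth inhibition above about 58% in most replicates, limit read from the data, passing the limit was not always enough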;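 also: all wells also contain fluconazole at 8 µg/ml as a sub-toxic cotreatment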
MC4R ag barr: human MC4R agonism via beta-arrestin; P32245; U2OS MC4R beta-arrestin complementation, luminescence; percent of melanotan II response, DMSO zero; activation, % at 8.9 µM; 360,000 tested, 0.98% active; AID 540308;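 active = activation above a per-plate cutoff, the mean activation of sample wells on that plate plus 3 SD, cut at about 8% in these data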
Efflux pump inh: antifungal efflux pump inhibition, Nile Red retention; 330,000 tested, 0.44% active; S. cerevisiae Candida pump triplex; inhibition, % at 10 µM;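 active = plate passing quality check with inhibition over a set limit, or well fluorescence over plate mean plus 4 SD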;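 also: Nile Red retained in pooled yeast measured as flow cytometry median fluorescence; higher means more Nile Red kept so more efflux inhibition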
GalR3 antagonist: blocks the human galanin receptor 3; AID 651719; inhibition, % at 3 µM; HEK293 GalR3-CNG cAMP membrane potential fluorescence; galR3 body fused to GalR1 C-terminus; 360,000 tested, 0.44% active;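 active = inhibition above the screen-wide average plus 3 SD, cut at about 13% in these data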;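 also: forskolin and galanin both at EC90 stimulate the cells; cAMP rise reported by CNG channel membrane potential dye signal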
Target sequence (O60755 1-299 limits assumed): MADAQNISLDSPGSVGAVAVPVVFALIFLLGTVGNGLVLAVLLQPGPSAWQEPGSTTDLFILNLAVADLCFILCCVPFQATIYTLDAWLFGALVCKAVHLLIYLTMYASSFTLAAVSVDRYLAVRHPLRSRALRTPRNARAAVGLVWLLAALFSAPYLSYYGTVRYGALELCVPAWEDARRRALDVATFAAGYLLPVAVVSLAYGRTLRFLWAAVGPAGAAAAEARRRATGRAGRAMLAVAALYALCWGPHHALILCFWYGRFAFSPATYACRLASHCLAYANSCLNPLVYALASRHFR
TAG inh: inhibitors of triacylglycerol accumulation; H9c2 cells, Nile Red lipid (TAG) fluorescence; cells loaded with 200 µM oleic acid; inhibition, % at 12.5 µM; 230,000 tested, 0.66% active; AID 651582;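 active = pattern-corrected inhibition of lipid staining of at least 50% with the nuclear-stain viability signal not falling by more than 50%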
Cmpd fluor yeast: flagged as fluorescent in efflux inhibitor counter-screen. shares compounds with Efflux pump inh. S. cerevisiae AD/pABC3, compound fluorescence, flow cytometry. fluorescence ratio to DMSO, % at 10 µM. 1,700 tested, 4% active. AID 588517;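 active = fluorescence ratio to DMSO above its plate's cutoff, the plate mean ratio plus 5 SD, cut at about 210% in these data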;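 also: unstained yeast with no Nile Red so the signal is compound autofluorescence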
Mdr1 pump inh: blocks the Candida albicans Mdr1 efflux pump in yeast | S. cerevisiae AD/CaMDR1, Nile Red efflux, flow cytometry | shares compounds with Efflux pump inh | 1,700 tested, 1% active | inhibition, % at 10 µM | AID 588518; in the data active = inhibition above about 26%;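 also: higher means more Nile Red retained so more efflux inhibition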
CaCdr2 efflux inh: blocks the Candida albicans Cdr2 efflux pump in yeast | shares compounds with Efflux pump inh | S. cerevisiae AD/CaCDR2, Nile Red retention, flow cytometry | Nile Red retention ratio vs DMSO, % at 10 µM | 1,700 tested, 4% active; in the data active = Nile Red retention ratio vs DMSO above about 190%;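 also: higher ratio means more blocking of Cdr2 efflux of the dye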
Cdr1 pump inh: Candida Cdr1 efflux pump inhibition | 1,700 tested, 1% active | AID 588522 | S. cerevisiae AD/CaCDR1, Nile Red efflux, flow cytometry | shares compounds with Efflux pump inh | inhibition, % at 10 µM;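 active = inhibition above the screen-wide mean plus twice its standard deviation, cut at about 32% in these data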
Hits are given with their value; 0 = inactive; - = not tested or not shown; + = active, no number. An excerpt weighted towards active compounds, which were near 2.9% of everything screened.

SMILES	MC4R antagonist	Calb FLC	MC4R ag barr	Efflux pump inh	GalR3 antagonist	TAG inh	Cmpd fluor yeast	Mdr1 pump inh	CaCdr2 efflux inh	Cdr1 pump inh
Clc1ccc(CN2CCN(c3ncc(Cc4ccccc4)cn3)CC2)c(Cl)c1	-	-	-	-	0	-	-	-	-	-
Cc1ccc(N2C(=O)[C@@H]3[C@H](C2=O)C2c4ccccc4C=NN2[C@@H]3C(=O)c2ccc(Cl)cc2)cc1 (some centres not stated)	0	0	0	0	0	-	-	-	-	-
CCCSc1nc(C)c(-c2csc(C(C#N)=C3CCCC3)n2)cc1C#N	0	0	0	0.9	0	-	0	0	0	0
CC(O)(c1ccncc1)c1nc(-c2cccc(C(F)(F)F)c2)cs1 (configuration not stated)	0	-	0	-	0	0	-	-	-	-
COc1ccc(-c2ccc3c(c2)S(=O)(=O)c2cccc(C(=O)NC4CCCCC4)c2C3=O)cc1OC	0	-	0	1.1	-	-	0	0	0	0
O=C(NC1CCN(Cc2ccccc2)CC1)c1cccc(S(=O)(=O)Nc2ccc(Br)cc2)c1	0	0	0	0	0	0	-	-	-	-
CC1(C)Cc2c(sc(NC(=O)COc3ccc(Cl)cc3Cl)c2C(N)=O)C(C)(C)N1	0	0	0	0.6	0	0	0	0	0	0
Cc1cccc(NC(=S)N(CCN(C)C)Cc2cccs2)c1	0	0	0	1.0	0	0	0	0	0	0
CC(=O)N1CCN(c2ccc(NC(=S)NC(=O)c3ccccc3)cc2)CC1	0	0	0	5.8	0	-	0	0	0	0
CN(C)c1ccc(CNc2nc3cc(-c4ccc(F)cc4)sc3c(=O)n2C)cc1	0	-	0	-	0	0	-	-	-	-
CCN(CC)c1nc2cc(OC)ccc2cc1C#N	0	0	0	0	0	0	-	-	-	-
Nc1nc(SCc2ccccc2)cc(SCc2ccccc2)n1	0	-	0	-	0	0	-	-	-	-
N[C@@H](CO)c1nnc([C@H](Cc2ccc(O)cc2)NC(=O)C2CCNCC2)o1	0	0	0	0	0	0	-	-	-	-
Oc1ccc(N=Nc2c(O)ccc3ccccc23)cc1	0	0	0	0.8	0	-	0	0	204	0
CCC1(c2ccccc2)NC(=O)N(CC(=O)N(C)Cc2ccccc2)C1=O (configuration not stated)	0	0	0	1.1	0	-	0	0	0	0
Cc1ccc2[nH]cc(/C=C/c3cc[n+](C)cc3)c2c1	0	0	0	9.3	0	-	908	0	0	0
CC[n+]1ccc(/C=C/c2c[nH]c3ccccc23)cc1	0	0	0	2.3	0	-	0	0	0	0
O=C1N=c2ccccc2=C1c1sc(NS(=O)(=O)Cc2ccccc2)nc1O	0	0	0	0.7	0	0	0	0	0	0
CC(=O)Nc1cc(-c2ccc(C(=O)N3CCOCC3)cc2)cn2c(-c3cccc(C(C)=O)c3)cnc12	0	-	0	-	0	0	-	-	-	-
Cc1ccc(C(C(=O)NC2CCCC2)N(C(=O)c2csnn2)C2CCCC2)o1 (configuration not stated)	0	0	0	0	0	-	-	-	-	-
CCC(=O)NC(c1ccco1)c1cc(Cl)c2cccnc2c1O (configuration not stated)	0	90	0	3.0	0	0	0	0	0	0
COc1cc2c(cc1OC)CN(C(=S)Nc1ccc(C)cc1C)CC2	0	0	0	1.1	0	0	0	0	0	0
O=C(CC1Sc2ccccc2NC1=O)Nc1ccccc1[N+](=O)[O-] (configuration not stated)	0	0	0	17.7	0	-	0	0	0	0
CN1OC[C@@H]2CN(S(=O)(=O)c3ccccc3)[C@H](c3ccccc3Br)C[C@@H]21	-	-	-	-	0	-	-	-	-	-
Cc1cc2c([nH]c3ccccc32)c(C)n1	0	0	0	0	0	0	-	-	-	-
SMILES	MC4R antagonist	Calb FLC	MC4R ag barr	Efflux pump inh	GalR3 antagonist	TAG inh	Cmpd fluor yeast	Mdr1 pump inh	CaCdr2 efflux inh	Cdr1 pump inh
CC(C)C[C@H]1CNC(=S)N1CC1CCN(CCCCc2ccccc2)CC1	0	-	0	-	0	0	-	-	-	-
COC(=O)C1=CO[C@@H](OC2OC(CO)C(O)C(O)C2O)[C@@H]2[C@@H](C)[C@@H](O)C[C@H]12 (some centres not stated)	0	0	0	0	0	-	-	-	-	-
CCCS(=O)(=O)NC(=O)C1(C)CCN(C(=O)c2cc(F)ccc2C)C1 (configuration not stated)	0	-	0	-	0	0	-	-	-	-
Cc1ccc(CC(NC(=O)c2ccccc2)C(=O)NC(C)C(=O)O)cc1 (configuration not stated)	0	0	0	1.5	0	-	0	0	0	0
O=C(NCCO)/C(=C\c1ccc(Br)cc1)NC(=O)c1cccs1	0	0	0	7.5	0	-	0	0	0	0
COC(=O)C1=C(C)N=c2s/c(=C/c3ccoc3)c(=O)n2C1c1ccccc1 (configuration not stated)	0	0	0	0.5	-	-	0	0	0	0
COc1ccccc1-c1cnc(C(O)c2ccc(Cl)c(Cl)c2)[nH]1 (configuration not stated)	0	-	0	-	0	0	-	-	-	-
CC(SCc1ccccc1)C(=O)N/N=C/c1ccc(OCC(=O)NCc2ccco2)cc1 (configuration not stated)	0	0	0	14	0	-	0	0	0	0
Cc1ccc(/C=C/c2ccc(N(C)C)cc2)[n+](C)c1	0	82	0	4.4	0	-	+	34	0	0
Cc1ccc(CNC(=O)CCc2c(C)nn(-c3ccc(N4CCOCC4)nn3)c2C)cc1	0	0	0	2.0	0	-	0	0	0	0
O=C(NC1CCCC1)[C@@H]1CCCN1C(=O)[C@@H](NS(=O)(=O)c1ccc(F)cc1F)C1CCCCC1	-	-	-	-	0	-	-	-	-	-
O=Cc1ccc(/C=C2\c3ccccc3C(=O)N2c2ccccc2)o1	-	-	-	-	0	-	-	-	-	-
O=C1C(=O)N(CNc2cccnc2)c2ccccc21	0	0	0	0	0	0	-	-	-	-
CCc1c(-c2ccc(Br)cc2)ncn1Cc1cccc(-c2ccccc2)c1	-	-	-	-	0	-	-	-	-	-
O=C(C(=O)N1CCC(CNS(=O)(=O)c2cc(C(F)(F)F)cc(C(F)(F)F)c2)CC1)c1cccs1	-	-	-	-	0	-	-	-	-	-
COc1ccc(CN2CCNC(=O)C2CC(=O)N(C)C2CCOCC2)cc1OC (configuration not stated)	0	-	0	-	0	0	-	-	-	-
COc1ccc(NC(=O)Cn2cc(S(=O)(=O)Cc3ccccc3)c3ccccc32)c(OC)c1	0	0	0	9.6	0	-	0	0	0	0
CCCn1cnnc1CNC(=O)[C@@H](Cc1ccccc1)NC(=O)[C@H]1O[C@@H](n2ccc(=O)[nH]c2=O)[C@H](O)[C@@H]1O	-	-	-	-	0	-	-	-	-	-
O=C(C(=O)N1CCC(CNS(=O)(=O)c2ccc3ccccc3c2)CC1)c1cc2ccccc2o1	-	-	-	-	0	-	-	-	-	-

Bioassay records deposited in PubChem BioAssay by several laboratories.
